Results published in ChEMBL document CHEMBL4715780, “Biological evaluation of tetracationic compounds based on two 1,4-diazabicyclo[2.2.2]octane moieties connected by different linkers” (Bioorg Med Chem, 2016).
Converted amounts (≈) assume the structure as drawn.

Assays:
[1] = test system: Escherichia coli; assay: Antibacterial activity against Escherichia coli ATCC 25922 assessed as bacterial growth inhibition by CLSI protocol based serial microdilution method; format: functional
[2] = test system: Salmonella typhimurium; assay: Antibacterial activity against Salmonella enterica ATCC 14028 assessed as concentration required to inhibit visible growth by CLSI protocol based serial microdilution method; format: functional, Salmonella enterica subsp. enterica serovar Typhimurium
[3] = Selectivity index, ratio of CC50 for HEK293T cells assessed as reduction in cell viability measured after 24 hrs by MTT assay to MIC for Candida albicans CEMTC 34 assessed as bacterial growth inhibition by CLSI protocol based serial microdilution method; format: toxicity; conditions: human, read-out: Selectivity Index
Method in brief: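 SI = CC₅₀ (HEK293T) / MIC. HEK293T cells were seeded at 20,000/well overnight, then exposed to 10–250 µg/mL in IMDM with 10% FBS for 24 h. MTT was added for 4 h, solubilised with SDS-HCl, and read at 570 nm; duplicates, ≥2 independent runs. MIC came from two-fold dilutions in Sabouraud dextrose broth at ~5 × 10⁵ CFU/mL, 37 °C with shaking, read at 595 nm, in duplicate.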

[4] = Selectivity index, ratio of CC50 for HEK293T cells assessed as reduction in cell viability measured after 24 hrs by MTT assay to MIC for Pseudomonas aeruginosa ATCC 9027 assessed as bacterial growth inhibition by CLSI protocol based serial microdilution method; format: toxicity; conditions: human, read-out: Selectivity Index
[5] = test system: Escherichia coli; assay: Antibacterial activity against Escherichia coli ATCC 25922 assessed as concentration required to inhibit visible growth by CLSI protocol based serial microdilution method; format: functional
[6] = test system: Staphylococcus aureus; assay: Antibacterial activity against […] Staphylococcus aureus ATCC 25923 assessed as concentration required to inhibit visible growth by CLSI protocol based serial microdilution method; format: functional
[7] = Cytotoxicity against human MCF7 cells assessed as reduction in cell viability measured after 24 hrs by MTT assay; format: cell-based
Method in brief: (§1)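 HEK293T or MCF-7 cells in IMDM with 10% FBS, seeded at 20,000 per well and grown overnight. Compounds at […] in fresh medium for 24 h at 37 °C, 5% CO₂. MTT then added for 4 h, precipitate dissolved overnight in SDS-HCl, absorbance read at 570 nm. Viability expressed relative to untreated cells, giving CC₅₀. Duplicate wells, at least two independent repeats.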

[8] = test system: Salmonella typhimurium; assay: Antibacterial activity against Salmonella enterica ATCC 14028 assessed as bacterial growth inhibition by CLSI protocol based serial microdilution method; format: functional, Salmonella enterica subsp. enterica serovar Typhimurium
[9] = Selectivity index, ratio of CC50 for HEK293T cells assessed as reduction in cell viability measured after 24 hrs by MTT assay to MIC for Staphylococcus aureus ATCC 25923 assessed as bacterial growth inhibition by CLSI protocol based serial microdilution method; format: toxicity; conditions: human, read-out: Selectivity Index
[10] = test system: Pseudomonas aeruginosa; assay: Antibacterial activity against Pseudomonas aeruginosa ATCC 9027 assessed as bacterial growth inhibition by CLSI protocol based serial microdilution method; format: functional
[11] = test system: Proteus vulgaris; assay: Antibacterial activity against Proteus vulgaris ATCC 6380 assessed as bacterial growth inhibition by CLSI protocol based serial microdilution method; format: functional
[12] = test system: Candida albicans; assay: Antifungal activity against Candida albicans CEMTC 34 assessed as fungal growth inhibition by CLSI protocol based serial microdilution method; format: functional
Method in brief: (§2)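 Candida albicans grown in Sabouraud dextrose broth with two-fold serial compound dilutions from water stocks; final inoculum about 5 × 10⁵ CFU/mL. Incubated at 37 °C with orbital shaking (580 rpm). MIC is the lowest concentration preventing growth, by absorbance at 595 nm. MFC is the lowest concentration with no visible growth. Duplicates in two separate experiments.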

[13] = test system: Proteus vulgaris; assay: Antibacterial activity against Proteus vulgaris ATCC 6380 assessed as concentration required to inhibit visible growth by CLSI protocol based serial microdilution method; format: functional
[14] = test system: Candida albicans; assay: Antifungal activity against Candida albicans CEMTC 34 assessed as concentration required to inhibit visible growth by CLSI protocol based serial microdilution method; format: functional; method in brief: as §2
[15] = Selectivity index, ratio of CC50 for HEK293T cells assessed as reduction in cell viability measured after 24 hrs by MTT assay to MIC for Citrobacter freundii ATCC 8090 assessed as bacterial growth inhibition by CLSI protocol based serial microdilution method; format: toxicity; conditions: human, read-out: Selectivity Index
[16] = Cytotoxicity against MDCK cells assessed as cell death incubated for 48 hrs by MTT assay; format: cell-based, Canis lupus familiaris; conditions: dog
[17] = Selectivity index, ratio of CC50 for MDCK cells to EC50 for Influenza A virus (A/Puerto Rico/8/34 (H1N1)) infected in MDCK cells; format: toxicity, cell-based; conditions: dog, read-out: Ratio CC50/EC50
Method in brief: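 Ratio of CC₅₀ to EC₅₀, both in MDCK cells, with cytotoxicity run in parallel with the antiviral assay. EC₅₀ is the concentration halving virus production (0.3 log₁₀ EID₅₀ titre drop). It was obtained after 1 h compound pre-incubation, infection, 48 h at 37 °C, and hemagglutination read-out with 1% chicken erythrocytes.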

[18] = Selectivity index, ratio of CC50 for HEK293T cells assessed as reduction in cell viability measured after 24 hrs by MTT assay to MIC for Proteus vulgaris ATCC 6380 assessed as bacterial growth inhibition by CLSI protocol based serial microdilution method; format: toxicity; conditions: human, read-out: Selectivity Index
[19] = Selectivity index, ratio of CC50 for HEK293T cells assessed as reduction in cell viability measured after 24 hrs by MTT assay to MIC for Escherichia coli ATCC 25922 assessed as bacterial growth inhibition by CLSI protocol based serial microdilution method; format: toxicity; conditions: human, read-out: Selectivity Index
[20] = test system: Citrobacter freundii; assay: Antibacterial activity against Citrobacter freundii ATCC 8090 assessed as bacterial growth inhibition by CLSI protocol based serial microdilution method; format: functional
[21] = test system: Staphylococcus aureus; assay: Antibacterial activity against […] Staphylococcus aureus ATCC 25923 assessed as bacterial growth inhibition by CLSI protocol based serial microdilution method; format: functional
[22] = Cytotoxicity against HEK293T cells assessed as reduction in cell viability measured after 24 hrs by MTT assay; format: cell-based, HEK-293T; conditions: human; method in brief: as §1
[23] = Selectivity index, ratio of CC50 for HEK293T cells assessed as reduction in cell viability measured after 24 hrs by MTT assay to MIC for Salmonella enterica ATCC 14028 assessed as bacterial growth inhibition by CLSI protocol based serial microdilution method; format: toxicity; conditions: human, read-out: Selectivity Index
[24] = test system: Influenza A virus; assay: Antiviral activity against Influenza A virus (A/Puerto Rico/8/34 (H1N1) infected in MDCK cells assessed as decrease in viral titer preincubated for 1 hr followed by viral infection and cultivated for 48 hrs followed by supernatant transferred to chicken erythrocyte for 1 hr followed by measuring ability to cause positive hemagglutination; format: functional, organism-based; conditions: A/Puerto Rico/8/1934(H1N1)
Method in brief: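 MDCK monolayers in MEM were pre-incubated with compound for 1 h at 37 °C, then infected with 10-fold virus dilutions (10⁻¹–10⁻⁶) and held 48 h at 37 °C, 5% CO₂. Supernatant was mixed with an equal volume of 1% chicken erythrocytes, 60 min at room temperature. Titre was taken from the highest dilution giving full agglutination (log₁₀ EID₅₀). Triplicate per concentration.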

[25] = test system: Pseudomonas aeruginosa; assay: Antibacterial activity against Pseudomonas aeruginosa ATCC 9027 assessed as concentration required to inhibit visible growth by CLSI protocol based serial microdilution method; format: functional
[26] = Selectivity index, ratio of CC50 for HEK293T cells assessed as reduction in cell viability measured after 24 hrs by MTT assay to MIC for Enterococcus faecalis ATCC 51299 assessed as bacterial growth inhibition by CLSI protocol based serial microdilution method; format: toxicity; conditions: human, read-out: Selectivity Index
[27] = test system: Citrobacter freundii; assay: Antibacterial activity against Citrobacter freundii ATCC 8090 assessed as concentration required to inhibit visible growth by CLSI protocol based serial microdilution method; format: functional
[28] = test system: Enterococcus faecalis; assay: Antibacterial activity against Enterococcus faecalis ATCC 51299 assessed as concentration required to inhibit visible growth by CLSI protocol based serial microdilution method; format: functional
[29] = test system: Enterococcus faecalis; assay: Antibacterial activity against Enterococcus faecalis ATCC 51299 assessed as bacterial growth inhibition by CLSI protocol based serial microdilution method; format: functional

Structure (SMILES)	MIC [1] [µg/mL]	MBC [2] [µg/mL]	MBC [5] [µg/mL]	MBC [6] [µg/mL]	CC50 at 24 h [7] [µg/mL]	MIC [8] [µg/mL]	MIC [10] [µg/mL]	MIC [11] [µg/mL]	MIC [12] [µg/mL]	MBC [13] [µg/mL]	MFC [14] [µg/mL]	CC50 at 48 h [16] [µg/mL]	selectivity ratio [17]	MIC [20] [µg/mL]	MIC [21] [µg/mL]	EC50 [24] [µg/mL]	MBC [25] [µg/mL]	MBC [27] [µg/mL]	MBC [28] [µg/mL]	MIC [29] [µg/mL]	further results
CCCCCCCCCCCC[N+]12CC[N+](C/C=C/C[N+]34CC[N+](CCCCCCCCCCCC)(CC3)CC4)(CC1)CC2	3.1	3.1	3.1	1.6	8	16	1.6	100	12.5	> 100	12.5	6.8	3	1.6	1.2	2.6	3.1	3.1	1.6	1.6	selectivity ratio at 24 h [3]: < 1; selectivity ratio at 24 h [4]: 6; selectivity ratio at 24 h [9]: 8; selectivity ratio at 24 h [15]: 6; selectivity ratio at 24 h [18]: < 1; selectivity ratio at 24 h [19]: 3; CC50 at 24 h [22]: 10 µg/mL; selectivity ratio at 24 h [23]: 6; selectivity ratio at 24 h [26]: 6
Clc1ccccc1C(c1ccccc1)(c1ccccc1)n1ccnc1 [CLOTRIMAZOLE]	–	–	–	–	5 (≈ 14.5 µM)	–	–	–	400 (≈ 1160 µM)	–	400 (≈ 1160 µM)	–	–	–	–	–	–	–	–	–	selectivity ratio at 24 h [3]: < 1; CC50 at 24 h [22]: 7 µg/mL (≈ 20.3 µM)
CCCCCCCCCCCC[N+]12CC[N+](Cc3cccc(-c4ccccc4C[N+]45CC[N+](CCCCCCCCCCCC)(CC4)CC5)c3)(CC1)CC2	1.6	3.1	3.1	1.2	–	1.6	3.1	50	1.6	100	6.3	–	–	1.6	0.6	–	6.3	1.6	1.6	0.8	–
C#CCOCCCCCN(CC[N+]12CC[N+](CCCCCCCCCCCC)(CC1)CC2)CC[N+]12CC[N+](CCCCCCCCCCCC)(CC1)CC2.[Cl-].[Cl-].[Cl-].[Cl-]	3.1	3.1	3.1	3.1	–	3.1	6.3	100	25	> 100	25	14.9	1	3.1	1.6	10	12.5	3.1	3.1	1.6	–
CCCCCCCCCCCC[N+]12CC[N+](CCNCC[N+]34CC[N+](CCCCCCCCCCCC)(CC3)CC4)(CC1)CC2.[Cl-].[Cl-].[Cl-].[Cl-]	16	3.1	3.1	12	–	1.6	1.6	50	12.5	50	12.5	7.7	4	3.1	0.6	2.2	6.3	3.1	1.6	0.8	–
CCOC(=O)C1=C[C@@H](OC(CC)CC)[C@H](NC(C)=O)[C@@H](N)C1 [OSELTAMIVIR]	–	–	–	–	–	–	–	–	–	–	–	300 (≈ 960 µM)	1000	–	–	0.3 (≈ 0.96 µM)	–	–	–	–	–
CCCCCCCCCCCC[N+]12CC[N+](Cc3nnn(CCCCCN=[N+]=[N-])c3C[N+]34CC[N+](CCCCCCCCCCCC)(CC3)CC4)(CC1)CC2.[Cl-].[Cl-].[Cl-].[Cl-]	1.6	3.1	3.1	3.1	–	1.6	3.1	50	12.5	> 100	12.5	12.9	3	1.6	1.6	4.2	6.3	3.1	1.6	1.6	–
O=C(O)c1cn(C2CC2)c2cc(N3CCNCC3)c(F)cc2c1=O [CIPROFLOXACIN]	–	–	–	–	60 (≈ 181 µM)	–	–	–	–	–	–	–	–	–	–	–	–	–	–	–	CC50 at 24 h [22]: > 60 µg/mL
CCCCCCCCCCCC[N+]12CC[N+](Cc3nnn(CCCCC(=O)OC)c3C[N+]34CC[N+](CCCCCCCCCCCC)(CC3)CC4)(CC1)CC2.[Cl-].[Cl-].[Cl-].[Cl-]	3.1	3.1	3.1	3.1	–	3.1	6.3	100	6.3	> 100	12.5	20.6	< 2	1.6	1.6	> 11	12.5	3.1	3.1	1.6	–
CCCCCCCCCCCC[N+]12CC[N+](CCCCCCCC[N+]34CC[N+](CCCCCCCCCCCC)(CC3)CC4)(CC1)CC2	1.6	6.3	3.1	1.6	–	3.1	3.1	100	6.3	> 100	12.5	4.5	2	3.1	0.6	2.2	6.3	6.3	1.6	1.6	–
